Most compounds without a hit are left out; they make up all but 9.6% or so of the library.
PTEN del growth: growth suppression of PTEN-null HCT116, primary screen, cell-based, CellTiter-Glo; HCT116 PTEN-null viability, 60 h; hits give low values; viability, % at 10 µM; 1.2% of 140,000 active; AID 827, 2007;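 active means viability at or below a set limit, 4 SD under the median of all tested compounds, cut at about 3.7% in these data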;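 further: PTEN knockout HCT116 line with beta catenin targeted HCT116 as companion control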
HCT116 bCat-KO: primary screen for growth suppressors in beta-catenin knockout HCT116 cells (colon tumor, human). 1.5% of 140,000 active. HCT116 beta-catenin knockout viability, CellTiter-Glo, 60 h; hits give low values. viability, % at 10 µM;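 active means viability at or under a set limit, the compound median less 4 SD, cut at about 6% in these data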;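 further: 0% = Hyamine 1622 control at 20 µM and 100% = untreated cell control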
L major viab: Leishmania major promastigote growth inhibition, primary screen; Leishmania major promastigotes, resazurin fluorescence viability; inhibition, % at 10 µM; 9% of 200,000 active; in the data active means inhibition above about 50%;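 further: promastigotes grown with compound for 44 hours at 28 °C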
TNAP act hi DEA: TNAP activators at high phosphate acceptor level, primary screen, biochemical, luminescence, uHTS | Alkaline phosphatase, tissue-nonspecific isozyme (Homo sapiens), P05186 | purified TNAP, CDP-star luminescence, 1 M DEA, 30 min; hits give high values; 0 = EDTA background, 1 = DMSO-only activity | activation factor at 20 µM | 200,000 tested, under 10 active | AID 1136, 2008;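 active means activation factor at least 2 at 20 µM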
Target sequence (P05186 whole entry, looked up): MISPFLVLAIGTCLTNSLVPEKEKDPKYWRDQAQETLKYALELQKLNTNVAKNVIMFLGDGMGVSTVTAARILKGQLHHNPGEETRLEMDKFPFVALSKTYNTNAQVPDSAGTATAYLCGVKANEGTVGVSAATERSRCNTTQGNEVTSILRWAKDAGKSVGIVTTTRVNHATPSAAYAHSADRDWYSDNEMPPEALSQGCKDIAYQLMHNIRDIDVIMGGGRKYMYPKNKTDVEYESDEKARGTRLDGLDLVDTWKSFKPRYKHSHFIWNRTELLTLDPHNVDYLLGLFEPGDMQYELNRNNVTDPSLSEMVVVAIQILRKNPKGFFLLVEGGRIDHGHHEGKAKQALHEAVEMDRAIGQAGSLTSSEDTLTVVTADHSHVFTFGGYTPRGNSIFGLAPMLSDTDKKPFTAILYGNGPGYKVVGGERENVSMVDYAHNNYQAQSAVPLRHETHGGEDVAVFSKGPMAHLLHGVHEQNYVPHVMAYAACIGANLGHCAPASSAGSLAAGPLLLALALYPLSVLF
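Measured by: Luminescent substrate turnover signal | Test system: Human TNAP | Input: TNAP 1/800 final | Dosing: 20 µM single point | Schedule: 30 min, room temperature | Controls: EDTA wells as negative control, DMSO wells as positive control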
TNAP inh no acc: human TNAP enzyme inhibitors, primary screen, biochemical, luminescent, no phosphate acceptor, uHTS; inhibition, % at 20 µM; Alkaline phosphatase, tissue-nonspecific isozyme (Homo sapiens), P05186; 0.26% of 200,000 active; purified TNAP, CDP-star luminescence, 30 min;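 active means tissue-nonspecific alkaline phosphatase inhibition above about 50% at 20 µM in the single-dose screen, limit read from the data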;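 further: 0% = DMSO negative control and 100% = EDTA positive control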
TNAP inh hiacc: human TNAP enzyme inhibitors, primary screen, biochemical, luminescent, high phosphate acceptor level, uHTS; Alkaline phosphatase, tissue-nonspecific isozyme (Homo sapiens), P05186; purified TNAP, CDP-star luminescence, 1 M DEA; inhibition, % at 20 µM; 0.03% of 200,000 active; AID 1135, 2008;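 active means over 50% inhibition of tissue-nonspecific alkaline phosphatase at 20 µM in the single-dose screen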;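 further: plate controls were DMSO wells for no effect and EDTA-quenched wells as full inhibition for full effect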
An asterisk follows results filed as active; . = not tested or not shown.

SMILES | PTEN del growth | HCT116 bCat-KO | L major viab | TNAP act hi DEA | TNAP inh no acc | TNAP inh hiacc
CCN1C(=O)c2cccc3c(NC(=O)c4ccc5c(c4)OCCO5)ccc1c23 | 87 | 93 | -7 | 1 | -4 | -2
CC1(C)CC(=O)C(N=Nc2cc3c(cc2[N+](=O)[O-])OCCO3)=C(O)C1 | . | . | -8 | 0.8 | 18 | 19
CCOc1cc(/C=C\[N+](=O)[O-])ccc1OCC(=O)N1CCOCC1 | . | . | 11 | 1 | 0 | 0
N#CCSc1nc2ccccc2c2nc3ccccc3n12 | 9 | 5.8* | 8 | 1 | -1 | -3
CCC(C)(C)NC(=O)C(c1ccc(F)cc1)N(Cc1ccco1)C(=O)CCC(=O)Nc1ccccn1 (stereo not given) | 82 | 92 | 11 | 1 | -7 | -4
COCCNC(=O)NC(=O)CSc1nc(C)c(C)c(C)n1 | . | . | -4 | 1.1 | -17 | -7
O=S(=O)(NCc1ccco1)c1cnc(Cl)c(Br)c1 | 88 | 80 | 8 | 1 | -8 | -3
CCC(C)NC(=O)C1CCCN1S(=O)(=O)c1ccc(Cl)cc1 (stereo not given) | 97 | 98 | 0 | 1 | -6 | -4
COC(=O)c1cc(C(=O)OC)[nH]n1 | . | . | -5 | 0.9 | 23 | 9
CN(c1ccc(F)cc1)S(=O)(=O)c1ccc(Cl)c(C(=O)Nc2ccc3c(c2)CCC3)c1 | 64 | 58 | 4 | 1 | -11 | 0
Cc1ccc(S(=O)(=O)N2CCCCC2)cc1NC(=O)C1CCCO1 (stereo not given) | . | . | 6 | 1 | -12 | -4
OCC1CCCN(Cc2cn(Cc3ccccc3)nc2-c2cc3ccccc3o2)C1 (stereo not given) | . | . | 50 | 1 | -5 | -2
CCOC(=O)C(=Cc1ccc(-n2ccnc2)cc1)C(=O)OCC | . | . | 79* | 1 | -2 | -1
COCCN(CCOC)S(=O)(=O)c1ccc(C(=O)Nc2nc(-c3ccncc3)cs2)cc1 | 71 | 86 | 85* | 1 | -6 | 1
Cc1ccc(C(=O)c2cc(C)sc2NC(=O)CN2CCN(C(=O)c3ccco3)CC2)cc1 | 71 | 68 | 50* | 1 | 4 | -2
COc1ccc(OCC(=O)Nc2ccc3c(c2)nc(CCN2CCOCC2)n3C)cc1 | 75 | 69 | 52* | 1.1 | -19 | -5
COc1nsnc1NS(=O)(=O)c1ccc(NC(=S)NC(=O)c2cccnc2)cc1 | . | . | -4 | 1 | 1 | -4
COc1ccc(C)cc1N1C(=N)/C(=C2/Nc3ccccc3S2)C(c2ccccc2)C1=O (stereo not given) | 1.7* | 1.6* | 100* | 1 | -1 | 3
O=C(NC1CCCCC1)c1ccc(CS(=O)(=O)Cc2ccccc2F)o1 | 103 | 88 | 3 | 1 | -9 | -4
O=C(CN1CCCC1)NC12CC3CC(CC(C3)C1)C2 | 89 | 97 | 51* | 1 | -3 | -2
O=C(CSc1nc2ccccc2c(=O)n1-c1ccccc1F)Nc1ccc2c(c1)CCC2 | 62 | 68 | 98* | 1 | -9 | -3
Cc1cc(-c2ccccc2)nc(SC(C(=O)O)c2ccccc2)n1 (stereo not given) | . | . | -3 | 1 | -2 | -1
CCc1ccc(/C=C/C(=O)c2c(C)cc(C)[nH]c2=O)cc1 | 23 | 21 | 59* | 1.1 | -13 | -5
CCOC(=O)N1CCC(NC(=S)Nc2ccc3nc(N4CCN(C)CC4)cc(C)c3c2)CC1 | . | . | 16 | 1 | -11 | -5
CCCCNCCCCOc1ccccc1 | 97 | 96 | 88* | 1 | -8 | 2
Cc1cc(C)nc(NS(=O)(=O)c2ccc(N3C(=O)C4C5C=CC(C5)C4C3=O)cc2)n1 (stereo not given) | 93 | 94 | -5 | 1.1 | -11 | -6
C(=C\c1ccccc1)/CSc1nnc(-c2ccccc2)n1Cc1ccco1 | 12 | 10 | 85* | 1 | -9 | -4
O=C(COc1ccccc1/C=C1/NC(=O)NC1=O)Nc1ccccc1 | 93 | 94 | -4 | 1 | -15 | -2
CCNc1nc(NC(C)(C)C)nc(N2CCCC2)n1 | 21 | 31 | 80* | 1 | -1 | 2
CCNC(=S)Nc1cc(OC)c(NC(=O)c2ccco2)cc1OC | . | . | -3 | 1 | -6 | -3

Assay outcomes from PubChem.
